Among the data in ChEMBL document CHEMBL1123370, “Design and synthesis of conformationally constrained somatostatin analogues with high potency and specificity for mu opioid receptors” (J Med Chem, 1986) are IC50 and Ratio values, retold here.

For assay [1], the target named is Mu-type opioid receptor (Rattus norvegicus, UniProt P33535). The assay can be described thus: Inhibition of binding of [3H]-naloxone to Opioid receptor mu 1 of rat brain membranes. It counts as cell membranes, Membrane. The gist of the method:
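The [3H]naloxone (1 nM) displacement used washed Sprague-Dawley rat brain membranes in 50 mM Tris-HCl pH 7.4 containing MgCl2 5 mM, BSA and bacitracin. Incubation ran 120 min at 25 °C across ≥10 analogue concentrations. Binding was terminated by filtration through GF/B filters soaked in 0.1% polyethylenimine. IC50 is mean ± SD of at least three duplicate runs.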

The target of assay [2] is Delta-type opioid receptor (Rattus norvegicus, UniProt P33533). The assay can be described thus: Inhibition of [3H]-DPDPE binding to Opioid receptor delta 1 of rat brain membranes. It counts as cell membranes, Membrane. The gist of the method: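 Rat brain membranes were prepared as a sucrose homogenate, spun at 1000g, and washed twice in 50 mM Tris-HCl pH 7.4 with 5 mM MgCl2, BSA 2 mg/mL and bacitracin 20 µg/mL. They were incubated with [3H]DPDPE and at least 10 freshly prepared peptide concentrations for 180 min at 25 °C. Bound ligand was separated by rapid filtration on PEI-pretreated GF/B filters.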

For assay [3], the species on record is Rattus norvegicus. Briefly: Compound was evaluated for the inhibition of binding of [125I]CGP23996 to rat brain membranes. More on the design: species or system Membrane. The gist of the method:
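Whole brains from adult Sprague-Dawley rats (150–200 g) were homogenized 10% w/v in 0.32 M sucrose, spun at 1000g for 10 min, and resuspended in 50 mM Tris-HCl pH 7.4 with 5 mM MgCl2, BSA 2 mg/mL and bacitracin 20 µg/mL (done twice). Membranes were incubated with 0.2 nM [125I]CGP23,996 and ≥10 analogue concentrations for 120 min at 25 °C. Filtration was through 0.1% PEI-treated GF/B filters.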

In assay [4] the target is Opioid receptors; mu & delta (Rattus norvegicus) (UniProt P33533+P33535). Briefly: Ratio of receptor binding inhibitory concentrations against mu and delta opioid receptors from rat brain as IC50 (vs [3H]-DPDPE) / IC50 (vs [3H]naloxone). The gist of the method: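 The ratio is IC50 against [3H]DPDPE (rat brain membranes, 180 min, 25 °C) divided by IC50 against 1 nM [3H]naloxone (120 min, 25 °C). Both assays used Tris-HCl pH 7.4 buffer with MgCl2, BSA and bacitracin, and filtration on PEI-treated GF/B filters.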

Assay [5] in a line: Ratio of receptor binding inhibitory concentrations against somatostatin receptors and mu opioid receptors from rat brain […] / IC50(vs [3H]naloxone).

Chain of Opioid receptors; mu & delta (Rattus norvegicus) (P33533 whole entry, looked up): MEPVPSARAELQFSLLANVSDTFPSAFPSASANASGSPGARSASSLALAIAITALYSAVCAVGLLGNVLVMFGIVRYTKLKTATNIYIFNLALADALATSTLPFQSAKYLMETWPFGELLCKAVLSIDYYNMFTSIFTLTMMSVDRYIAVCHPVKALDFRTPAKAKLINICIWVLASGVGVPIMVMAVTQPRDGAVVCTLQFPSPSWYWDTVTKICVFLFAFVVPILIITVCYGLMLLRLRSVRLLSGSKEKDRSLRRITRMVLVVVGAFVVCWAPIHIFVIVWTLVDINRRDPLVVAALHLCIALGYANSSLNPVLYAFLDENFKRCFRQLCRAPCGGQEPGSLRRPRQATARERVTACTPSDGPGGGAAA
Chain of Opioid receptors; mu & delta (Rattus norvegicus) (P33535 whole entry, looked up): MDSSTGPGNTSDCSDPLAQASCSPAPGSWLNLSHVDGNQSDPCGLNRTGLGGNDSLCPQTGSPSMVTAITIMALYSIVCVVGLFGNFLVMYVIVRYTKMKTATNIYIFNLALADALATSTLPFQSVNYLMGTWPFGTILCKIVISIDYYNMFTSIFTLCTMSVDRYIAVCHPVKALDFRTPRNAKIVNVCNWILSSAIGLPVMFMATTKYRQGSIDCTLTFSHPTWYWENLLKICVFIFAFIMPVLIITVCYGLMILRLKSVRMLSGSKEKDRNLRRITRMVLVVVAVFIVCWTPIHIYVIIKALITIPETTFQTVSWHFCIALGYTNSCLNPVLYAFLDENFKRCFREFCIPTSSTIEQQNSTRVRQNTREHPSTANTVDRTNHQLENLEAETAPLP
Chain of Delta-type opioid receptor (P33533 whole entry): as the sequence (P33533 whole entry, looked up) above
Chain of Mu-type opioid receptor (P33535 whole entry): as the sequence (P33535 whole entry, looked up) above

For orientation: IC50 means the midpoint of a concentration-inhibition curve. A higher IC50 goes with lower potency. In the case of `C[C@@H](O)[C@H](NC(=O)[C@H]1NC(=O)[C@H]([C@@H](C)O)NC(=O)[C@H](CCCN=C(N)N)NC(=O)[C@@H](Cc2c[nH]c3ccccc23)NC(=O)[C@H](Cc2ccc(O)cc2)NC(=O)[C@@H](NC(=O)[C@H](N)Cc2ccccc2)CSSC1(C)C)C(N)=O`, the half-inhibitory concentration (IC50) in assay [1] stood at 3.5 nM; in assay [2], 4500 nM; in assay [3], 14300 nM.

Regarding `C[C@@H](O)[C@H](NC(=O)[C@@H]1NC(=O)[C@@H]([C@@H](C)O)NC(=O)[C@H](CCCCN)NC(=O)[C@H](Cc2c[nH]c3ccccc23)NC(=O)[C@H](Cc2ccc(O)cc2)NC(=O)[C@@H](NC(=O)[C@H](N)Cc2ccccc2)CSSC1(C)C)C(N)=O`, the Ratio is over 52 in assay [4] and 0.55 in assay [5].

For `C[C@@H](O)[C@H](NC(=O)[C@@H]1NC(=O)[C@@H]([C@@H](C)O)NC(=O)[C@H](CCCN=C(N)N)NC(=O)[C@@H](Cc2c[nH]c3ccccc23)NC(=O)[C@H](Cc2ccc(O)cc2)NC(=O)[C@@H](NC(=O)[C@H](N)Cc2ccccc2)CSSC1(C)C)C(N)=O`, the Ratio in assay [4] was determined as 1300; in assay [5] it was 4090.

For the compound `C[C@@H](O)[C@H](NC(=O)[C@H]1CSSC(C)(C)[C@H](NC(=O)[C@H](N)c2ccccc2)C(=O)N[C@@H](Cc2ccccc2)C(=O)N[C@H](Cc2c[nH]c3ccccc23)C(=O)N[C@@H](CCCCN)C(=O)N[C@H]([C@@H](C)O)C(=O)N1)C(=O)O`, the values for the Ratio in assay [4] and in assay [5] were 15 and 0.45, respectively.

For `C[C@@H](O)[C@H](NC(=O)[C@H]1NC(=O)CNC(=O)[C@H](CCCCN)NC(=O)[C@@H](Cc2c[nH]c3ccccc23)NC(=O)[C@H](Cc2ccc(O)cc2)NC(=O)[C@@H](NC(=O)[C@H](N)Cc2ccccc2)CSSC1(C)C)C(N)=O`, the values for the IC50 in assay [1], in assay [2] and in assay [3] were 539 nM, 58000 nM and 13300 nM, respectively.

With `C[C@@H](O)[C@H](NC(=O)[C@@H]1NC(=O)CNC(=O)[C@H](CCCCN)NC(=O)[C@@H](Cc2c[nH]c3ccccc23)NC(=O)[C@H](Cc2ccc(O)cc2)NC(=O)[C@@H](NC(=O)[C@H](N)Cc2ccccc2)CSSC1(C)C)C(N)=O`, the Ratio was found to be 110 in assay [4] and 25 in assay [5].

Take `C[C@@H](O)[C@H](NC(=O)[C@H]1CSSC[C@H](NC(=O)[C@H](N)Cc2ccc(O)cc2)C(=O)N[C@@H](Cc2ccc(O)cc2)C(=O)N[C@H](Cc2c[nH]c3ccccc23)C(=O)N[C@@H](CCCCN)C(=O)N[C@H]([C@@H](C)O)C(=O)N1)C(=O)O`: the Ratio in assay [4] was found to be 3; in assay [5], 2.

As for `C[C@H](N)C(=O)NCC(=O)N[C@H]1CSSC[C@@H](C(=O)O)NC(=O)[C@H](CO)NC(=O)[C@H]([C@@H](C)O)NC(=O)[C@H](Cc2ccccc2)NC(=O)[C@H]([C@@H](C)O)NC(=O)[C@H](CCCCN)NC(=O)[C@H](Cc2c[nH]c3ccccc23)NC(=O)[C@H](Cc2ccccc2)NC(=O)[C@H](Cc2ccccc2)NC(=O)[C@H](CC(N)=O)NC(=O)[C@H](CCCCN)NC1=O`, the Ratio in assay [5] turned out to be 0.0003.

On to `C[C@@H](O)[C@H](NC(=O)[C@H]1NC(=O)[C@H]([C@@H](C)O)NC(=O)[C@H](CCCCN)NC(=O)[C@@H](Cc2c[nH]c3ccccc23)NC(=O)[C@H](Cc2ccc(O)cc2)NC(=O)[C@@H](NC(=O)[C@H](N)Cc2ccccc2)CSSC1(C)C)C(N)=O`, for which the results for the IC50 in assay [1], in assay [2] and in assay [3] were 3.7 nM, 8400 nM and 690 nM, respectively.

Turning to `CCCC[C@@H]1NC(=O)[C@@H](Cc2c[nH]c3ccccc23)NC(=O)[C@H](Cc2ccc(O)cc2)NC(=O)[C@@H](NC(=O)[C@H](N)Cc2ccccc2)CSSC(C)(C)[C@H](C(=O)N[C@H](C(N)=O)[C@@H](C)O)NC(=O)[C@@H]([C@@H](C)O)NC1=O`, the Ratio in assay [4] was determined as 580.

As for `C[C@@H](O)[C@H](NC(=O)[C@@H]1NC(=O)[C@@H]([C@@H](C)O)NC(=O)[C@H](CCCCN)NC(=O)[C@@H](Cc2c[nH]c3ccccc23)NC(=O)[C@H](Cc2ccc(O)cc2)NC(=O)[C@@H](NC(=O)[C@H](N)Cc2ccccc2)CSSC1(C)C)C(N)=O`, the values for the Ratio in assay [4] and in assay [5] were 2250 and 187, respectively.

Take `C[C@@H](O)[C@H](NC(=O)[C@@H]1CSSC(C)(C)[C@H](NC(=O)[C@H](N)c2ccccc2)C(=O)N[C@@H](Cc2ccccc2)C(=O)N[C@H](Cc2c[nH]c3ccccc23)C(=O)N[C@@H](CCCCN)C(=O)N[C@@H]([C@@H](C)O)C(=O)N1)C(=O)O`: the half-maximal inhibitory concentration (IC50) in assay [1] is 2100 nM; in assay [2] it was 32000 nM; in assay [3], 947 nM.

As to `C[C@@H](O)[C@H](NC(=O)[C@H]1NC(=O)[C@H]([C@@H](C)O)NC(=O)[C@H](CCCCN)NC(=O)[C@@H](Cc2c[nH]c3ccccc23)NC(=O)[C@H](Cc2ccc(O)cc2)NC(=O)[C@@H](NC(=O)[C@H](N)c2ccccc2)CSSC1(C)C)C(N)=O`, the IC50 came to 350 nM in assay [1], 2800 nM in assay [2] and 2300 nM in assay [3].

For `C[C@@H](O)[C@H](NC(=O)[C@@H]1CSSC[C@H](NC(=O)[C@H](N)Cc2ccc(O)cc2)C(=O)N[C@@H](Cc2ccc(O)cc2)C(=O)N[C@H](Cc2c[nH]c3ccccc23)C(=O)N[C@@H](CCCCN)C(=O)N[C@@H]([C@@H](C)O)C(=O)N1)C(=O)O`, the IC50 stood at 9100 nM in assay [1], 27500 nM in assay [2] and 18500 nM in assay [3].

With `CCCC[C@@H]1NC(=O)[C@@H](Cc2c[nH]c3ccccc23)NC(=O)[C@H](Cc2ccc(O)cc2)NC(=O)[C@@H](NC(=O)[C@H](N)Cc2ccccc2)CSSC(C)(C)[C@@H](C(=O)N[C@H](C(N)=O)[C@@H](C)O)NC(=O)[C@H]([C@@H](C)O)NC1=O`, the half-maximal inhibitory concentration (IC50) stood at 9.6 nM in assay [1] and 5600 nM in assay [2].

With `C[C@@H](O)[C@H](NC(=O)[C@H]1NC(=O)[C@H]([C@@H](C)O)NC(=O)[C@H](CCCN)NC(=O)[C@@H](Cc2c[nH]c3ccccc23)NC(=O)[C@H](Cc2ccc(O)cc2)NC(=O)[C@@H](NC(=O)[C@H](N)Cc2ccccc2)CSSC1(C)C)C(N)=O`, the half-maximal inhibitory concentration (IC50) worked out at 13500 nM in assay [2] and 24300 nM in assay [3].

As for `C[C@@H](O)[C@H](NC(=O)[C@H]1NC(=O)[C@H]([C@@H](C)O)NC(=O)[C@H](CCCCN)NC(=O)[C@H](Cc2c[nH]c3ccccc23)NC(=O)[C@H](Cc2ccc(O)cc2)NC(=O)[C@@H](NC(=O)[C@H](N)Cc2ccccc2)CSSC1(C)C)C(N)=O`, the half-inhibitory concentration (IC50) is 1350 nM in assay [1], over 70000 nM in assay [2] and 740 nM in assay [3].

As to `C[C@@H](O)[C@H](NC(=O)[C@@H]1NC(=O)[C@@H]([C@@H](C)O)NC(=O)[C@H](CCCCN)NC(=O)[C@@H](Cc2c[nH]c3ccccc23)NC(=O)[C@H](Cc2ccc(O)cc2)NC(=O)[C@@H](NC(=O)[C@H](N)c2ccccc2)CSSC1(C)C)C(N)=O`, the Ratio in assay [4] came to 8; in assay [5], 6.6.

For `CC(C)[C@@H]1NC(=O)[C@H](CCCCN)NC(=O)[C@@H](Cc2c[nH]c3ccccc23)NC(=O)[C@H](Cc2ccc(O)cc2)NC(=O)[C@@H](NC(=O)[C@H](N)Cc2ccccc2)CSSC(C)(C)[C@@H](C(=O)NC(C(N)=O)[C@@H](C)O)NC1=O` (stereo in doubt), the concentration for half-maximal inhibition (IC50) came to 5.5 nM in assay [1] and 2000 nM in assay [2].

As for `CC(C)[C@H]1NC(=O)[C@H](CCCCN)NC(=O)[C@@H]([C@@H](C)O)NC(=O)[C@H](Cc2ccc(O)cc2)NC(=O)[C@@H](NC(=O)[C@H](N)Cc2ccccc2)CSSC(C)(C)[C@H](C(=O)N[C@H](C(N)=O)[C@@H](C)O)NC1=O`, in assay [4], the Ratio amounted to 360.
